Measurements taken from ChEMBL document CHEMBL1139356, “New uracil dimers showing erythroid differentiation inducing activities” (J Med Chem, 2009).
pIC50: −log10 of the molar value. Activity calls are given as the source filed them. No cut-off for these calls is given here.

Assays:
[1] = system: K562; test: Antiproliferative activity against human K562 cells after 4 days; format: functional, cell-based; conditions: K562, 96 h
[2] = system: K562; test: Inhibition of erythroid differentiation in human K562 cell assessed benzidine positive cells at 800 uM after 6 days by benzidine staining assay; format: functional; parameters: scale not given: the % may be the effect or the level left
In short: (§1)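 K562 cells seeded at 30 000 cells/mL and cultured with compound at the stated concentration for a 6-day induction period. Benzidine staining scores the percentage of hemoglobin-containing (benzidine-positive) cells. Values are average ± SD of three independent experiments.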

[3] = system: K562; test: Inhibition of erythroid differentiation in human K562 cell assessed benzidine positive cells at 200 uM after 6 days by benzidine staining assay; format: functional; parameters: scale not given: the % may be the effect or the level left; in short: as §1
[4] = system: K562; test: Inhibition of erythroid differentiation in human K562 cell assessed benzidine positive cells at 100 uM after 6 days by benzidine staining assay; format: functional; parameters: scale not given: the % may be the effect or the level left; in short: as §1
[5] = system: K562; test: Inhibition of erythroid differentiation in human K562 cell assessed benzidine positive cells at 400 uM after 6 days by benzidine staining assay; format: functional
In short: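 K562 cells cultured with 400 µM compound for 6 days. The proportion of hemoglobin-containing cells was scored by benzidine staining. Values are average ± SD of four independent experiments.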

[6] = system: K562; test: Inhibition of erythroid differentiation in human K562 cell assessed benzidine positive cells at 600 uM after 6 days by benzidine staining assay; format: functional; in short: as §1
[7] = system: K562; test: Inhibition of erythroid differentiation in human K562 cell assessed benzidine positive cells at 500 nM after 6 days by benzidine staining assay; format: functional; parameters: scale not given: the % may be the effect or the level left; conditions: in the assay text read “at 100 nM” for “at 500 nM”; in short: as §1
[8] = system: K562; test: Inhibition of erythroid differentiation in human K562 cell assessed benzidine positive cells at 300 uM after 6 days by benzidine staining assay; format: functional; parameters: scale not given: the % may be the effect or the level left; in short: as §1
[9] = system: K562; test: Inhibition of erythroid differentiation in human K562 cell assessed benzidine positive cells at 2 mM after 6 days by benzidine staining assay; format: functional; parameters: scale not given: the % may be the effect or the level left; in short: as §1
[10] = system: RD; test: Antiproliferative activity against human RD cells after 4 days; format: functional, cell-based; conditions: 96 h
[11] = system: MDA-MB-231; test: Antiproliferative activity against human MDA-MB-231 cells after 4 days; format: functional, cell-based; conditions: MDA-MB-231, 96 h
[12] = system: MCF7; test: Antiproliferative activity against human MCF7 cells after 4 days; format: functional, cell-based; conditions: MCF7, 96 h
[13] = Antiproliferative activity against human IB3-1 cells after 4 days; format: functional, cell-based; conditions: IB3-1, 96 h
[14] = system: K562; test: Antiproliferative activity against human K562 cells after 4 days; conditions: K562, 96 h
[15] = system: K562; test: Inhibition of erythroid differentiation in human K562 cell assessed benzidine positive cells at 1 mM after 6 days by benzidine staining assay; format: functional; parameters: scale not given: the % may be the effect or the level left; in short: as §1

## CCCCNC(=O)c1cn(C)c(=O)[nH]c1=O
[1]
  pIC50: 3.27
[2]
  Activity: 5%

## CCCCCCCCn1cc(C(=O)NCc2cccc(CNC(=O)c3cn(CCCCCCCC)c(=O)[nH]c3=O)c2)c(=O)[nH]c1=O
[1]
  pIC50: 3.61
[3]
  Activity: 40%

## CCCCCCCCn1cc(C(=O)NCc2ccccc2)c(=O)[nH]c1=O
[1]
  pIC50: 4.12
[4]
  Activity: 5%
[3]
  Activity: inactive
[5]
  Activity: inactive
[6]
  Activity: inactive

## CO[C@H](C(=O)[C@@H](O)[C@@H](C)O)[C@@H]1Cc2cc3cc(O[C@H]4C[C@@H](O[C@@H]5C[C@@H](O)[C@H](O)[C@@H](C)O5)[C@H](O)[C@@H](C)O4)c(C)c(O)c3c(O)c2C(=O)[C@H]1O[C@H]1C[C@@H](O[C@@H]2C[C@@H](O)[C@@H](O[C@@H]3C[C@](C)(O)[C@H](O)[C@@H](C)O3)[C@@H](C)O2)[C@H](O)[C@@H](C)O1 [PLICAMYCIN]
[7]
  Activity: 86.8%

## CCCCCCCCn1cc(C(=O)NCCCCCCCCNC(=O)c2cn(CCCCCCCC)c(=O)[nH]c2=O)c(=O)[nH]c1=O
[1]
  pIC50: 3.38
[6]
  Activity: 45%

## CCCCCCCCn1cc(C(=O)O)c(=O)[nH]c1=O
[1]
  pIC50: 3.61
[8]
  Activity: 30%

## CCCCCCCCn1cc(C(=O)NCCCCCCNC(=O)c2cn(CCCCCCCC)c(=O)[nH]c2=O)c(=O)[nH]c1=O
[1]
  pIC50: 3.22
[6]
  Activity: 40%

## COC(=O)c1c[nH]c(=O)[nH]c1=O [ISOOROTIC ACID METHYL ESTER]
[1]
  pIC50: < 3.10
[2]
  Activity: 5%

## CCCC(=O)O [BUTYRIC ACID]
[9]
  Activity: 32.5%

## CCCCCCCCn1cc(C(=O)NCCCCCCCNC(=O)c2cn(CCCCCCCC)c(=O)[nH]c2=O)c(=O)[nH]c1=O
[1]
  pIC50: 3.66
[6]
  Activity: 50%

## CCCCCCCCn1cc(C(=O)NCc2ccc3ccc(CNC(=O)c4cn(CCCCCCCC)c(=O)[nH]c4=O)cc3c2)c(=O)[nH]c1=O
[1]
  pIC50: 3.29
[5]
  Activity: 52%
[10]
  pIC50: 4.12
[11]
  pIC50: 3.77
[12]
  pIC50: 3.70
[13]
  pIC50: 3.30
[6]
  Activity: 78%
[14]
  pIC50: 3.29

## CCOC(=O)Cn1cc(C(=O)NCCOCCNC(=O)c2cn(CC(=O)OCC)c(=O)[nH]c2=O)c(=O)[nH]c1=O
[1]
  pIC50: < 3.10
[2]
  Activity: 1%

## CO[C@H]1C[C@@H]2CC[C@@H](C)[C@@](O)(O2)C(=O)C(=O)N2CCCC[C@H]2C(=O)O[C@H]([C@H](C)C[C@@H]2CC[C@@H](O)[C@H](OC)C2)CC(=O)[C@H](C)/C=C(\C)[C@@H](O)[C@@H](OC)C(=O)[C@H](C)C[C@H](C)/C=C/C=C/C=C/1C [SIROLIMUS]
[15]
  Activity: 75.5%
